What was measured:
[1] = Anticancer activity carried out in vitro against human T-lymphocyte Molt4/C8; format: functional, cell-based; details: MOLT-4
Procedure, shortened: (§1)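 Cells grown in DMEM with 10% FBS, 2.0 mM glutamine, penicillin/streptomycin, 5% CO2, 37 °C; exponential-phase cells (200 cells/mL) given compounds at various concentrations, counted at 24, 48, 72 h; IC50 for 50% proliferation inhibition at 72 h from dose-response curves of two independent experiments.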

Adenosine deaminase = target: T1, Adenosine deaminase (Bos taurus, UniProt P56658); test: Rate of deamination in the presence of calf mucosal adenosine deaminase (ADA)
T1 sequence (P56658 whole entry): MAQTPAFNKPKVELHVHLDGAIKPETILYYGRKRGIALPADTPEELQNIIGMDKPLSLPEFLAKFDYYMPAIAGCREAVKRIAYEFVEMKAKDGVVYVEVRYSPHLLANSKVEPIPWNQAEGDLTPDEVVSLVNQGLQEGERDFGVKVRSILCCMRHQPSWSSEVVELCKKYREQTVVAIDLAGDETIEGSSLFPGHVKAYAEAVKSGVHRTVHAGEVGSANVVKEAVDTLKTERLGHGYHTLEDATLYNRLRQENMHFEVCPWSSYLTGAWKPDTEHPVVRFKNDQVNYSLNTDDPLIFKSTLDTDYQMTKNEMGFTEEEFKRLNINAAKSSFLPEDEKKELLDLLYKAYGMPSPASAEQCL
Procedure, shortened: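 Deamination rates followed with calf mucosal ADA (EC 3.5.4.4) in buffer solutions; Km and Vmax relative to adenosine as substrate; inhibition (Ki) assessed with adenosine as substrate.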

HeLa [2] = test: Ability to inhibit cytopathogenicity of thymidine kinase-positive(TK+) strain of Varicella zoster virus (YS) in HeLa cell culture; format: functional, cell-based; details: Homo sapiens
Procedure, shortened: (§2)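 Inhibition of virus-induced cytopathogenicity measured in HeLa cell culture; IC50 derived by linear regression, mean of duplicate determinations.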

L1210 = test: Anticancer activity carried out in vitro against murine leukemia L1210; format: functional, cell-based; details: Mus musculus; procedure, shortened: as §1
P388 = test: Anticancer activity carried out in vitro against murine leukemia P388; format: functional, cell-based; details: Mus musculus; procedure, shortened: as §1
HeLa [3] = test: Ability to inhibit cytopathogenicity of herpes simplex type 1 virus (KOS) in HeLa cell culture; format: functional, cell-based; details: Homo sapiens; procedure, shortened: as §2
MCF7 = test: Anticancer activity carried out in vitro against breast carcinoma MCF-7; format: functional, cell-based; details: Homo sapiens; procedure, shortened: as §1
HeLa [4] = test: Concentration required to cause microscopically visible change or disruption in about 50% of cell sheet of HeLa cells; format: functional, cell-based, Homo sapiens
Procedure, shortened: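 HeLa cells exposed to compounds at different concentrations; toxicity scored as morphological change, value is concentration causing microscopically visible change or disruption in about 50% of the cell sheet; mean of duplicate determinations.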

[5] = Anticancer activity carried out in vitro against human T-lymphocyte CEM/0; format: functional; details: CCRF-CEM; procedure, shortened: as §1
HeLa [6] = test: Ability to inhibit cytopathogenicity of thymidine kinase-deficient (TK-) strain of Varicella zoster virus (YS/R) in HeLa cell culture; format: functional, cell-based; details: Homo sapiens; procedure, shortened: as §2
HeLa [7] = test: Ability to inhibit cytopathogenicity of herpes simplex type 2 virus (G) in HeLa cell culture; details: Homo sapiens

COC1=C(OC)C(O)(CCn2cnc3c(N)ncnc32)OC1=O (stereo not given)
IC50 [1]: > 120 µM
Ki (Adenosine deaminase): > 800 µM
IC50 (HeLa [2]): > 128 µM
IC50 (L1210): > 120 µM
IC50 (P388): > 120 µM
IC50 (HeLa [3]): > 128 µM
IC50 (MCF7): > 120 µM
IC50 (HeLa [4]; Homo sapiens, HeLa): 157 µM
IC50 [5]: > 120 µM
IC50 (HeLa [6]): > 128 µM

COC1=C(OC)/C(=C/Cn2cnc3c(Cl)ncnc32)OC1=O
IC50 [1]: 5.97 µM
IC50 (HeLa [2]): 5.92 µM
IC50 (L1210): 4.52 µM
IC50 (P388): 8.12 µM
IC50 (HeLa [3]): 10.9 µM
IC50 (MCF7): 16.9 µM
IC50 (HeLa [4]; Homo sapiens, HeLa): 23.4 µM
IC50 [5]: 4.71 µM
IC50 (HeLa [6]): 1.62 µM

COC1=C(OCc2ccc([N+](=O)[O-])cc2)/C(=C\Cn2cnc3c(Cl)ncnc32)OC1=O
IC50 [1]: 7.35 µM
IC50 (HeLa [2]): 4.4 µM
IC50 (L1210): 5.81 µM
IC50 (P388): 6.49 µM
IC50 (HeLa [3]): 9.83 µM
IC50 (MCF7): 15.4 µM
IC50 (HeLa [4]; Homo sapiens, HeLa): 19.3 µM
IC50 [5]: 3.98 µM
IC50 (HeLa [6]): 1.03 µM

COC1=C(OC)/C(=C/Cn2cnc3c(N)ncnc32)OC1=O
IC50 [1]: 78.5 µM
Ki (Adenosine deaminase): 316 µM
IC50 (HeLa [2]): 12.8 µM
IC50 (L1210): 93.4 µM
IC50 (P388): 2.67 µM
IC50 (HeLa [3]): 14.5 µM
IC50 (MCF7): > 120 µM
IC50 (HeLa [4]; Homo sapiens, HeLa): 42.4 µM
IC50 [5]: 84.5 µM
IC50 (HeLa [6]): 6.07 µM

COC1=C(OCc2ccc([N+](=O)[O-])cc2)C(=O)O/C1=C/Cn1cnc2c(Cl)ncnc21
IC50 [1]: 6.16 µM
IC50 (HeLa [2]): 6.32 µM
IC50 (L1210): 6.03 µM
IC50 (P388): 7.42 µM
IC50 (HeLa [3]): 7.24 µM
IC50 (MCF7): 14.2 µM
IC50 (HeLa [4]; Homo sapiens, HeLa): 20.2 µM
IC50 [5]: 5.04 µM
IC50 (HeLa [6]): 0.89 µM

COC1=C(OC)/C(=C/C(n2cnc3c(Cl)ncnc32)P(=O)(OC)OC)OC1=O (stereo not given)
IC50 [1]: 12.5 µM
IC50 (HeLa [2]): 10.2 µM
IC50 (L1210): 16.2 µM
IC50 (P388): 14.3 µM
IC50 (HeLa [3]): 13.2 µM
IC50 (MCF7): 90.1 µM
IC50 (HeLa [4]; Homo sapiens, HeLa): 28.1 µM
IC50 [5]: 96 µM
IC50 (HeLa [6]): 5.03 µM

O=C1O/C(=C/Cn2cnc3c(Cl)ncnc32)C(OCc2ccc([N+](=O)[O-])cc2)=C1OCc1ccc([N+](=O)[O-])cc1
IC50 [1]: > 120 µM
IC50 (HeLa [2]): 37.5 µM
IC50 (L1210): > 120 µM
IC50 (P388): > 120 µM
IC50 (HeLa [3]): 28.4 µM
IC50 (MCF7): > 120 µM
IC50 (HeLa [4]; Homo sapiens, HeLa): 17 µM
IC50 [5]: > 120 µM
IC50 (HeLa [6]): 34.7 µM

COC1=C(OC)C(O)(CCn2cnc3c(Cl)ncnc32)OC1=O (racemic)
IC50 [1]: > 120 µM
IC50 (HeLa [2]): > 128 µM
IC50 (L1210): > 120 µM
IC50 (P388): > 120 µM
IC50 (HeLa [3]): > 128 µM
IC50 (MCF7): > 120 µM
IC50 (HeLa [4]; Homo sapiens, HeLa): 149 µM
IC50 [5]: > 120 µM
IC50 (HeLa [6]): > 128 µM

COC1=C(OC)C(O)(CCn2cnc3c(Cl)ncnc32)OC1=O (stereo in doubt; (-)-4)
IC50 (HeLa [4]; hela): 132 µM

Nc1nc2c(ncn2COCCO)c(=O)[nH]1 [ACYCLOVIR]
IC50 (HeLa [7]): 0.19 µM
IC50 (HeLa [2]): 8.71 µM
IC50 (HeLa [3]): 0.11 µM
IC50 (HeLa [4]; Homo sapiens, HeLa): 254 µM
IC50 (HeLa [6]): 26.4 µM

Nc1ccn([C@@H]2O[C@H](CO)[C@@H](O)[C@@H]2O)c(=O)n1 [CYTARABINE]
IC50 [1]: 0.65 µM
IC50 (L1210): 0.17 µM
IC50 (P388): 0.14 µM
IC50 (MCF7): 1.03 µM
IC50 [5]: 0.78 µM
